The results in this text go back to ChEMBL document CHEMBL3784973, “A Parallel Synthesis Approach to the Identification of Novel Diheteroarylamide-Based Compounds Blocking HIV Replication: Potential Inhibitors of HIV-1 Pre-mRNA Alternative Splicing” (J Med Chem, 2016).

The test system of data set [1] is Human immunodeficiency virus 1. The data set can be described thus: Antiviral activity against HIV1 NL4-3 infected in GFP-positive human CEM cells expressing CD4+,CXCR4 and CCR5 at 2 uM after 3 days by flow cytometric analysis. It counts as functional, organism-based. To be noted: CCRF-CEM. Put shortly: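 Library screen of HIV-1 spread in CEM-GXR cells cocultured with 1% HIV-1NL4-3-infected (GFP+) cells. Cells were grown in RPMI-1640 with 10% FCS and penicillin-streptomycin, and selected with G418 and hygromycin B during propagation. Compound at final 2 μM in DMSO was added right after inoculation. Infection was read by flow cytometry of GFP.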

The nature of data set [2]: Cytotoxicity against GFP-positive human CEM cells expressing CD4+,CXCR4 and CCR5 assessed as cell viability at 4 uM after 24 hrs by Guava viacount assay. It is filed as cell-based, CCRF-CEM. To be noted: read-out: Activity. The essentials: (§1)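 Uninfected CEM-GXR cells were incubated 24 h with serial dilutions from 62.5 nM to 16 μM final. Viability was read by Guava ViaCount (dye permeability staining with forward scatter gating) as % viable cells. Three independent experiments.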

A short description of data set [3]: Cytotoxicity against GFP-positive human CEM cells expressing CD4+,CXCR4 and CCR5 assessed as cell viability at 1 uM after 24 hrs by Guava viacount assay. As to conditions: read-out: Activity. It counts as cell-based, CCRF-CEM. The essentials: as §1
A short description of data set [4]: Cytotoxicity against GFP-positive human CEM cells expressing CD4+,CXCR4 and CCR5 assessed as cell viability at 8 uM after 24 hrs by Guava viacount assay. It counts as cell-based, CCRF-CEM. As to conditions: read-out: Activity. The essentials: as §1
Data set [5] can be described thus: Cytotoxicity against GFP-positive human CEM cells expressing CD4+,CXCR4 and CCR5 assessed as cell viability at 16 uM after 24 hrs by Guava viacount assay. It is filed as cell-based, CCRF-CEM. As to conditions: read-out: Activity. Put shortly: as §1
In data set [6] the test system is Human immunodeficiency virus 1. The data set can be described thus: Antiviral activity against HIV1 3B infected in GFP-positive human CEM cells expressing CD4+,CXCR4 and CCR5 assessed as number of infected cells at 1 uM after 3 days. It is filed as functional, CCRF-CEM. Put shortly:
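CEM-GXR cells (CD4+ T-cell line, Tat-driven LTR-GFP reporter) infected by coculture with 1% HIV-1IIIB-infected cells. Serial dilutions 62.5 nM–16 μM added at inoculation. GFP-positive (infected) cells counted 3 days post-infection. Three independent experiments.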

In data set [7] the test system is Human immunodeficiency virus 1. Nature of the data set: Antiviral activity against subtype A R5 tropic HIV1 97USSN54 infected in GFP-positive human CEM cells expressing CD4+,CXCR4 and CCR5 after 3 days. It is filed as functional, organism-based. As to conditions: Human immunodeficiency virus 1, 97USSN54, CCRF-CEM, 72 h. The essentials:
(§2)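 Infected CEM-GXR GFP-reporter cells were exposed to increasing compound concentrations. GFP-positive cells were measured by flow cytometry 3 days after infection. EC50 came from nonlinear regression of the inhibition curves. Mean of three independent determinations.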

In data set [8] the test system is Human immunodeficiency virus 1. The data set can be described thus: Antiviral activity against maraviroc-resistant HIV1 BAL R5 harboring envelop V3 A19T/L20F/T22A/E25D/126V mutant infected in GFP-positive human CEM cells expressing CD4+,CXCR4 and CCR5 after 3 days. To be noted: ccrf-cem. It counts as functional, organism-based.
A short description of data set [9]: Therapeutic index, ratio of CC50 for GFP-positive human CEM cells expressing CD4+,CXCR4 and CCR5 to EC50 for HIV1 97USSN54 infected in GFP-positive human CEM cells expressing CD4+,CXCR4 and CCR5. As to conditions: read-out: TI. It is filed as cell-based, CCRF-CEM. The essentials:
(§3)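 Reporter CEM-GXR T cells (Tat-driven LTR-GFP cassette; RPMI-1640, 10% FCS, penicillin-streptomycin) were infected by coculture with 1% HIV-infected GFP-positive cells. Compound in DMSO was added after inoculation. Infected cells were counted by flow cytometry for GFP at day 3, and EC50 was taken from nonlinear regression. CC50 came from Guava ViaCount viability after 24 h at 0.5–100 μM. Index = CC50/EC50.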

Data set [10] can be described thus: Therapeutic index, ratio of CC50 for GFP-positive human CEM cells expressing CD4+,CXCR4 and CCR5 to EC50 for […] HIV1 E00443 reverse transcriptase D67N/K70R/Y115F/Q151M/M184V/K219Q mutant infected in GFP-positive human CEM cells expressing CD4+,CXCR4 and CCR5. It is filed as cell-based. As to conditions: ccrf-cem, read-out: TI.
Data set [11] deals with Human immunodeficiency virus 1. Nature of the data set: Antiviral activity against subtype B X4 tropic HIV1 3B infected in GFP-positive human CEM cells expressing CD4+,CXCR4 and CCR5 after 3 days. It counts as functional, organism-based. As to conditions: Human immunodeficiency virus 1, 3B, CCRF-CEM, 72 h. The essentials: as §2
Data set [12] deals with Human immunodeficiency virus 1. The data set can be described thus: Antiviral activity against PI-resistant HIV1 isolate 2948 harboring protease G48V/L90M mutant infected in GFP-positive human CEM cells expressing CD4+,CXCR4 and CCR5 after 3 days. It counts as functional, organism-based. As to conditions: Human immunodeficiency virus 1, isolate 2948, CCRF-CEM, 72 h.
Data set [13] relates to Human immunodeficiency virus 1. The data set can be described thus: Antiviral activity against […]-resistance HIV1 E00443 harboring reverse transcriptase D67N/K70R/Y115F/Q151M/M184V/K219Q mutant infected in GFP-positive human CEM cells expressing CD4+,CXCR4 and CCR5 after 3 days. It counts as functional, organism-based. As to conditions: Human immunodeficiency virus 1, E00443, CCRF-CEM, 72 h.

Data set [14] is described as follows: Cytotoxicity against GFP-positive human CEM cells expressing CD4+,CXCR4 and CCR5 assessed as cell viability at after 24 hrs by Guava viacount assay. It is filed as cell-based, CCRF-CEM. The essentials:
(§4)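 For viability, CEM-GXR cells were incubated 24 h with compound at 0.5–100 μM. Guava ViaCount flow assay used DNA-binding dye permeability plus forward scatter to exclude nuclei and debris. Values are % viable cells (±SEM, three independent experiments), and CC50 is the concentration killing 50% of host cells.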

In data set [15] the test system is Human immunodeficiency virus 1. Nature of the data set: Antiviral activity against INI-resistant HIV1 isolate 11845 harboring integrase G140S/Q148H mutant infected in GFP-positive human CEM cells expressing CD4+,CXCR4 and CCR5 after 3 days. As to conditions: Human immunodeficiency virus 1, isolate 11845, CCRF-CEM, 72 h. It is filed as functional, organism-based.

A short description of data set [16]: Therapeutic index, ratio of CC50 for GFP-positive human CEM cells expressing CD4+,CXCR4 and CCR5 to EC50 for maraviroc-resistant HIV1 BAL R5 harboring envelop V3 A19T/L20F/T22A/E25D/126V mutant infected in GFP-positive human CEM cells expressing CD4+,CXCR4 and CCR5. It is filed as cell-based. To be noted: ccrf-cem, read-out: TI.
A short description of data set [17]: Therapeutic index, ratio of CC50 for GFP-positive human CEM cells expressing CD4+,CXCR4 and CCR5 to EC50 for HIV1 3B infected in GFP-positive human CEM cells expressing CD4+,CXCR4 and CCR5. It is filed as cell-based, CCRF-CEM. To be noted: read-out: TI. The essentials:
as §3

Data set [18] is described as follows: Therapeutic index, ratio of CC50 for GFP-positive human CEM cells expressing CD4+,CXCR4 and CCR5 to EC50 for HIV1 isolate 2948 harboring protease G48V/L90M mutant infected in GFP-positive human CEM cells expressing CD4+,CXCR4 and CCR5. It is filed as cell-based. As to conditions: ccrf-cem, read-out: TI.
Data set [19] can be described thus: Cytotoxicity against GFP-positive human CEM cells expressing CD4+,CXCR4 and CCR5 assessed as cell viability at 100 uM after 24 hrs by Guava viacount assay (reference value: 98%). It is filed as cell-based, CCRF-CEM. As to conditions: read-out: Activity. The essentials:
as §4

Data set [20] can be described thus: Therapeutic index, ratio of CC50 for GFP-positive human CEM cells expressing CD4+,CXCR4 and CCR5 to EC50 for INI-resistant HIV1 isolate 11845 harboring integrase G140S/Q148H mutant infected in GFP-positive human CEM cells expressing CD4+,CXCR4 and CCR5. It counts as cell-based. To be noted: ccrf-cem, read-out: TI.

The structures appear in SMILES notation. Active and inactive are the calls of the source. The calls are words filed in the database; no cut-off is given here. Some results are limits rather than exact numbers.

`COc1cc(C(=O)Nc2nsc3ccc([N+](=O)[O-])cc23)ccn1`: in [1], the “antiviral activity call (active/inactive)” value is “Active”.
For `Cc1c2ccnc(Cl)c2cc2c3cn(C)ccc-3nc12`, the viability at 24 h, 4 µM in [2] was found to be 33.2%. In data set [3], the viability at 24 h, 1 µM was 85.5%. The viability at 24 h, 8 µM in [4] is 19.9%. For the same compound, in [5], the viability at 24 h, 16 µM turned out to be 11.9%. In data set [6], the Activity was 17.7%.
For the compound `COCCOc1cc(=O)n(C)cc1C(=O)Nc1nsc2ccc([N+](=O)[O-])cc12`, the “antiviral activity call (active/inactive)” value in data set [1] was “Active”.
As to `Cn1ccc(=O)c(C(=O)Nc2nsc3ccc([N+](=O)[O-])cc23)c1`, the EC50 amounted to 0.9 µM in data set [7]; 0.9 µM in data set [8]; 0.6 µM in data set [11]; 1.4 µM in data set [12]; 1.3 µM in data set [13]; 1.5 µM in data set [15]. Moreover, the selectivity ratio in data set [9] is above 111; in [10] it was above 77; in [16], above 111; in data set [17] it was above 166; in data set [18] it was above 71; in data set [20], above 66. Moreover, the viability at 24 h, 4 µM in data set [2] came to 81.5%. For the same compound, the CC50 at 24 h in data set [14] was above 100 µM. The viability at 24 h, 1 µM in data set [3] came out at 89.6%. In addition, in data set [4], the viability at 24 h, 8 µM turned out to be 80.9%. The viability at 24 h, 16 µM in [5] came out at 78.7%. The viability at 24 h, 100 µM in data set [19] stood at 68.8%. Moreover, the Activity in data set [6] was 18.4%. Also, the “antiviral activity call (active/inactive)” value in [1] is “Active”.
In the case of `COCCOc1ccncc1C(=O)Nc1nsc2ccc([N+](=O)[O-])cc12`, the “antiviral activity call (active/inactive)” value in data set [1] is “Active”.
In turn, `Nc1nc(=O)n([C@@H]2CS[C@H](CO)O2)cc1F` [EMTRICITABINE] showed an EC50 in [11] of 0.04 µM.
